The source made the active and inactive calls. The rule behind the calls is not given here.
What was measured:
[1] = Induction of apoptosis in human HuH7 cells assessed as upregulation of Bax expression at 1 to 10 uM after 24 hrs by Western blot analysis; format: functional, cell-based; details: Huh-7
In short: (§1)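 Huh-7 cells were treated with DMSO or compound at 1, 5 and 10 μM for 24 h. Cells were lysed in NP-40 buffer with protease and phosphatase inhibitors, and protein was measured by Bradford. Lysate protein was resolved by SDS-PAGE and transferred to PVDF. Membranes were blocked in 5% milk, probed with primary antibodies for 2 h and secondary antibodies for 30 min, and detected by ECL, with β-actin as loading control.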

Huh-7 [2] = experiment: Induction of apoptosis in human HuH7 cells assessed as downregulation of Bcl-2 expression at 1 to 10 uM after 24 hrs by Western blot analysis; format: functional, cell-based; in short: as §1
Huh-7 [3] = experiment: Induction of apoptosis in human HuH7 cells assessed as downregulation of PARP expression at 1 to 10 uM after 24 hrs by Western blot analysis; format: functional, cell-based; in short: as §1
[4] = target: Proto-oncogene tyrosine-protein kinase Src (Homo sapiens) (UniProt P12931); experiment: Inhibition of Src phosphorylation in human HuH7 cells at 1 to 10 uM after 24 hrs by immunoblot analysis; format: cell-based; details: Huh-7; in short: as §1
Sequence of Proto-oncogene tyrosine-protein kinase Src (Homo sapiens) (P12931 2-536 limits assumed): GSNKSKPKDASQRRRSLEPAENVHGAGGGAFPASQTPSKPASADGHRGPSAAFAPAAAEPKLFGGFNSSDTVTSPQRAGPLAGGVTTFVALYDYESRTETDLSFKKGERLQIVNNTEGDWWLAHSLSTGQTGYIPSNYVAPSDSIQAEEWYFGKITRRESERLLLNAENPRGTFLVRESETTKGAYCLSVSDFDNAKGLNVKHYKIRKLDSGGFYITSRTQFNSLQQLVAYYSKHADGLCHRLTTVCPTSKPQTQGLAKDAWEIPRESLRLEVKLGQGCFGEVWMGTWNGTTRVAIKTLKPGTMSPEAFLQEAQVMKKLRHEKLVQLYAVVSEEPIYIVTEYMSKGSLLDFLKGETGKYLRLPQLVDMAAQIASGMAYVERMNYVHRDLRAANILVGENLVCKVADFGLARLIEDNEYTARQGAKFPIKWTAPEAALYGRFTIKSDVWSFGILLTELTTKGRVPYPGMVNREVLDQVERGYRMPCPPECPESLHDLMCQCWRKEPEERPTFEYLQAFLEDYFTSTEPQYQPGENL

[5] = target: RAC-beta serine/threonine-protein kinase (Homo sapiens) (UniProt P31751); experiment: Inhibition of AKT2 phosphorylation in human HuH7 cells at 1 to 10 uM after 24 hrs by immunoblot analysis; format: cell-based; details: Huh-7; in short: as §1
Sequence of RAC-beta serine/threonine-protein kinase (Homo sapiens) (P31751 whole entry): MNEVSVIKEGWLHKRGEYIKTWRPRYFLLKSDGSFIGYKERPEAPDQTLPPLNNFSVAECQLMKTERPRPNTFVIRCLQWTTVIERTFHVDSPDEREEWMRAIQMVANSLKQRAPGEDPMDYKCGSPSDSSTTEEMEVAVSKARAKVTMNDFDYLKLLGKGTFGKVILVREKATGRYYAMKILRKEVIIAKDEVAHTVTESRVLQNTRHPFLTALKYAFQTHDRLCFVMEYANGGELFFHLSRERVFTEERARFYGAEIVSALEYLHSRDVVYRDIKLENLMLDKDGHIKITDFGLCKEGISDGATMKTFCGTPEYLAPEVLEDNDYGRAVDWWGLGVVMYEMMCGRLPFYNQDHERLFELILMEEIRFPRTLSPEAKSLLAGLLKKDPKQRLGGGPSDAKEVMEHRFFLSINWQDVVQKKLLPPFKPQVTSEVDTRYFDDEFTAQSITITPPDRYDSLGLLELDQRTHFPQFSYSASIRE

[6] = Effect on total protein expression of Akt in human HuH7 cells at 1 to 10 uM after 24 hrs by immunoblot analysis; format: cell-based; details: huh-7, 24 h; in short: as §1
[7] = Antiproliferative activity against human H1299 cells after 72 hrs by XTT assay; format: functional, cell-based; details: NCI-H1299, 72 h
In short: (§2)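 Cells kept as monolayers in DMEM with 10% FBS, penicillin, streptomycin and amphotericin at 37°C, 5% CO2. Seeded at 5 x 10³ cells/well and exposed to compound for 72 h in medium with 10% FBS. XTT plus electron-coupling reagent added, 4 h at 37°C, absorbance read at 492 nm. Percent of control growth uses mean absorbance (n = 3). The 50% value is taken from the linear portion of the curve.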

[8] = Antiproliferative activity against human PC3 cells after 72 hrs by XTT assay; format: functional, cell-based; details: PC-3, 72 h; in short: as §2
MRC5 [9] = experiment: Antiproliferative activity against human MRC5 cells after 72 hrs by XTT assay; format: cell-based; details: MRC5, 72 h; in short: as §2
MRC5 [10] = experiment: Selectivity index, ratio of IC50 for human MRC5 cells to IC50 for human MDA-MB-231 cells; format: functional
MRC5 [11] = experiment: Selectivity index, ratio of IC50 for human MRC5 cells to IC50 for human PC3 cells; format: functional
[12] = target: T1, DNA topoisomerase 1 (Homo sapiens) (UniProt P11387); experiment: Inhibition of human DNA topoisomerase 1-mediated relaxation of supercoiled pBR322 DNA at 100 uM after 30 mins by ethidium bromide staining based agarose gel electrophoresis
T1 sequence (whole entry): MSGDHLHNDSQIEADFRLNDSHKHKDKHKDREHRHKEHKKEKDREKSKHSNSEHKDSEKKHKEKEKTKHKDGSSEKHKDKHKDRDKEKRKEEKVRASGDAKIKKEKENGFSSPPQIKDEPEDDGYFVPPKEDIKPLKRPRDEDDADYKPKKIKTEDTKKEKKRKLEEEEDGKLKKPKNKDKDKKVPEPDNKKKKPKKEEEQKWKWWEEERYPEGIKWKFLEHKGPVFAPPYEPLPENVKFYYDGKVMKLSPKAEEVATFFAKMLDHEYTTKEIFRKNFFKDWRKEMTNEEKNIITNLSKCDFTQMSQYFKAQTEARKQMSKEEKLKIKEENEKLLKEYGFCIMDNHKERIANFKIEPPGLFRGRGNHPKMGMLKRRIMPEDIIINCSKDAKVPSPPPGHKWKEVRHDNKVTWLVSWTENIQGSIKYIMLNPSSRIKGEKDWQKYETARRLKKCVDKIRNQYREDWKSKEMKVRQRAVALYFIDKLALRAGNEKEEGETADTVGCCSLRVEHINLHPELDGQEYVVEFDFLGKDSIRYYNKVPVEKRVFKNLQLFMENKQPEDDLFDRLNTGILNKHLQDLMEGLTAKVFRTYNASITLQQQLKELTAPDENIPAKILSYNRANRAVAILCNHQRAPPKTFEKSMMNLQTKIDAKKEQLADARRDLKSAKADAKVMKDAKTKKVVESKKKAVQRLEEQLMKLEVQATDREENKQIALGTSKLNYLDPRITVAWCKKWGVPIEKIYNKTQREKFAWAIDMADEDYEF
In short: (§3)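 Human topo I or topo II (2 units) was reacted with 0.2 μg supercoiled pBR322 in 20 μl Tris-HCl pH 7.5 containing KCl, DTT, EDTA, MgCl2 and BSA, with DMSO held at 0.5%, for 30 min at 37°C. The reaction was stopped with SDS. Samples were run on 1% agarose in Tris-acetate/EDTA at 1.5 V/cm for 2-3 h and stained with ethidium bromide. Relaxation was quantified by densitometry of the supercoiled band area.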

[13] = target: T1, DNA topoisomerase 1 (Homo sapiens); experiment: Inhibition of human DNA topoisomerase 1-mediated relaxation of supercoiled pBR322 DNA at 10 uM after 30 mins by ethidium bromide staining based agarose gel electrophoresis; in short: as §3
[14] = target: DNA topoisomerase 2-alpha (Homo sapiens) (UniProt P11388); experiment: Inhibition of human DNA topoisomerase 2-mediated relaxation of supercoiled pBR322 DNA at 100 uM after 30 mins by ethidium bromide staining based agarose gel electrophoresis; in short: as §3
Sequence of DNA topoisomerase 2-alpha (Homo sapiens) (P11388 whole entry): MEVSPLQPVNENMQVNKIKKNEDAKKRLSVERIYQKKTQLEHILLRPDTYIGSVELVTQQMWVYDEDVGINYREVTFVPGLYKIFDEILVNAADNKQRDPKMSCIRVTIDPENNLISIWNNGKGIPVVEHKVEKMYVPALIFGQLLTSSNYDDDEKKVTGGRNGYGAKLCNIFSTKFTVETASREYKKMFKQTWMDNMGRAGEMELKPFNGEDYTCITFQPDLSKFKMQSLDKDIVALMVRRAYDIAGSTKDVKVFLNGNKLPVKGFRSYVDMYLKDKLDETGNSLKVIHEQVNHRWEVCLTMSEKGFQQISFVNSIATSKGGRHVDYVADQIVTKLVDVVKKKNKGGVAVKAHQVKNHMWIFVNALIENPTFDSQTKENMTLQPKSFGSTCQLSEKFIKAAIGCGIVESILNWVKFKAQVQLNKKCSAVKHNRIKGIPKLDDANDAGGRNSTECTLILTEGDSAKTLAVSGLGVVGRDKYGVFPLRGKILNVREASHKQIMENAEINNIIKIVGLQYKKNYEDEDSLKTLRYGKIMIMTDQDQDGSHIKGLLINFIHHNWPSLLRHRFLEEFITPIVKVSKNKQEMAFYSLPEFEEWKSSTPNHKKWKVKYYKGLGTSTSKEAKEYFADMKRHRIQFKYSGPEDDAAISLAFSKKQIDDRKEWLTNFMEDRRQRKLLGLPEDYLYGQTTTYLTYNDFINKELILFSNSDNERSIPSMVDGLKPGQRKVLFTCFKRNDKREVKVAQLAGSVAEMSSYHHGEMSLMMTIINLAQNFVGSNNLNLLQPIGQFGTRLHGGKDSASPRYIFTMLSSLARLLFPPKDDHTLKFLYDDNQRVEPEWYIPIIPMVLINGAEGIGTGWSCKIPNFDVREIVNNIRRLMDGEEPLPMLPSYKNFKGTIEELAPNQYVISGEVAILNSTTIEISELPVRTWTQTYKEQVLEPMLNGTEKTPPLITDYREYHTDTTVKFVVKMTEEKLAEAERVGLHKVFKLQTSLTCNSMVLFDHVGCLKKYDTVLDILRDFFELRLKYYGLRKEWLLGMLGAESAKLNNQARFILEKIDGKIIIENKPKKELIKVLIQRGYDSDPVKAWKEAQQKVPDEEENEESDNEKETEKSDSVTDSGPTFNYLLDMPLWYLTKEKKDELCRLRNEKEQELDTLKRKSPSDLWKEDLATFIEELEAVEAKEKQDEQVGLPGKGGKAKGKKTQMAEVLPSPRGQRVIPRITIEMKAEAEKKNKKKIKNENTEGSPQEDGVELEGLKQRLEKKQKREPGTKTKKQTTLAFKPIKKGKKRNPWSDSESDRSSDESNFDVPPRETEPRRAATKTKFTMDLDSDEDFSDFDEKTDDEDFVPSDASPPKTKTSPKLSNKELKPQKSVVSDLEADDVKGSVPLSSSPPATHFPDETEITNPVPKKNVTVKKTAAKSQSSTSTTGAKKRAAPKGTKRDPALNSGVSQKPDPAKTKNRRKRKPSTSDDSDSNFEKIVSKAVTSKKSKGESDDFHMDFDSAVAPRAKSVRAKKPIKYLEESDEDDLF

[15] = Cell cycle arrest in human HuH7 cells assessed as accumulation at subG1 phase at 1 uM for 24 hrs by propidium iodide staining based flow cytometry (reference value: 1.3 +/- 0.7%); format: functional; details: Huh-7
[16] = Cell cycle arrest in human HuH7 cells assessed as accumulation at G1 phase at 1 uM for 24 hrs by propidium iodide staining based flow cytometry (reference value: 62.1 +/- 1.4%); format: functional; details: Huh-7
[17] = Cell cycle arrest in human HuH7 cells assessed as accumulation at G1 phase at 5 uM for 24 hrs by propidium iodide staining based flow cytometry (reference value: 62.1 +/- 1.4%); format: functional; details: Huh-7
[18] = Cell cycle arrest in human HuH7 cells assessed as accumulation at S phase at 1 uM for 24 hrs by propidium iodide staining based flow cytometry (reference value: 11.4 +/- 2.4%); format: functional; details: Huh-7
[19] = Cell cycle arrest in human HuH7 cells assessed as accumulation at S phase at 10 uM for 24 hrs by propidium iodide staining based flow cytometry (reference value: 11.4 +/- 2.4%); format: functional; details: Huh-7
Huh-7 [20] = experiment: Induction of apoptosis in human HuH7 cells assessed as cell shrinkage at 5 uM after 24 hrs by light microscopy; format: functional, cell-based
[21] = Downregulation of cyclin D1 expression in human HuH7 cells at 1 to 10 uM after 24 hrs by immunoblot analysis; format: functional, cell-based; details: Huh-7; in short: as §1
[22] = Induction of apoptosis in human HuH7 cells assessed as upregulation of activated caspase 3 at 1 to 10 uM after 24 hrs by Western blot analysis; format: functional, cell-based; details: Huh-7; in short: as §1
[23] = Induction of apoptosis in human HuH7 cells assessed as upregulation of activated caspase 7 at 1 to 10 uM after 24 hrs by Western blot analysis; format: functional, cell-based; details: Huh-7; in short: as §1

## CN(C)CCCNC(=O)c1cccc2nc3c(nc12)-c1ccccc1/C3=N\OCCCN(C)C.Cl
[1]
  Activity: Dose-dependent effect
Huh-7 [2]
  Activity: Dose-dependent effect
Huh-7 [3]
  Activity: Dose-dependent effect
[4]
  inhibition: Active
[5]
  inhibition: Active
[6]
  Activity: Non-toxic
[7]
  IC50: 5.78 µM
[8]
  IC50: 0.82 µM
MRC5 [9]
  IC50: 31.5 µM
MRC5 [10]
  Ratio IC50: 36.22
MRC5 [11]
  Ratio IC50: 38.43
[12]
  topoisomerase 1 inhibition (active/inactive): Active
[13]
  inhibition: Active
[14]
  inhibition call (active/not active): Active
[15]
  Activity: 3.8%
[16]
  Activity: 55.3%
[17]
  Activity: 35.1%
[18]
  Activity: 21.6%
[19]
  Activity: 38.4%
Huh-7 [20]
  Activity: Active
[21]
  Activity: Active
[22]
  Activity: Dose-dependent effect
[23]
  Activity: Dose-dependent effect
